Test results reported in ChEMBL document CHEMBL4371071, “Muscarinic agonist, (±)-quinuclidin-3-yl-(4-fluorophenethyl)(phenyl)carbamate: High affinity, but low subtype selectivity for human M1 - M5 muscarinic acetylcholine receptors” (Bioorg Med Chem Lett, 2019).

Legend:
Homo sapiens [1] = organism: Homo sapiens; experiment: Selectivity ratio of Ki for displacement of [3H]NMS from human M2 AChR expressed in CHO cell membranes to Ki for displacement of [3H]NMS from human M3 AChR expressed in CHO cell membranes
[2] = target: T1, Muscarinic acetylcholine receptor M1 (Homo sapiens) (UniProt P11229); conditions: CHO, at 100 µM
T1 sequence (whole entry): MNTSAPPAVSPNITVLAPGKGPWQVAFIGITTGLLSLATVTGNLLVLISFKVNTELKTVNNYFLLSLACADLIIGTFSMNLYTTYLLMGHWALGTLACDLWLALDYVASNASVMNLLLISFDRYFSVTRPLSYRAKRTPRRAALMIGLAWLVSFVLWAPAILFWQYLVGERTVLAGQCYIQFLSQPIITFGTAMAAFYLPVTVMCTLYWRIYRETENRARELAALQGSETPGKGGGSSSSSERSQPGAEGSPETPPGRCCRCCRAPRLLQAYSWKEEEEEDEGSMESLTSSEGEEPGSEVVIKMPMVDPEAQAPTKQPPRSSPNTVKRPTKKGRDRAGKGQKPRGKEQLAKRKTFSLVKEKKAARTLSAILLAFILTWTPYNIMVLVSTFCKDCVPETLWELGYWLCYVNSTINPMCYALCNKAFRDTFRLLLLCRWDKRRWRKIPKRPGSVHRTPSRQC

[3] = target: T2, Muscarinic acetylcholine receptor M1 (Homo sapiens, UniProt P11229); experiment: Displacement of [3H]NMS from human M1 AChR expressed in CHO cell membranes after 1 to 2 hrs by liquid scintillation spectrometry method; type: cell-based
T2 sequence (P11229 whole entry): T1 sequence (whole entry)

[4] = target: T3, Muscarinic acetylcholine receptor M3 (Homo sapiens, UniProt P20309); experiment: Displacement of [3H]NMS from human M3 AChR expressed in CHO cell membranes after 1 to 2 hrs by liquid scintillation spectrometry method; type: cell-based
Target sequence in this assay (P20309 whole entry): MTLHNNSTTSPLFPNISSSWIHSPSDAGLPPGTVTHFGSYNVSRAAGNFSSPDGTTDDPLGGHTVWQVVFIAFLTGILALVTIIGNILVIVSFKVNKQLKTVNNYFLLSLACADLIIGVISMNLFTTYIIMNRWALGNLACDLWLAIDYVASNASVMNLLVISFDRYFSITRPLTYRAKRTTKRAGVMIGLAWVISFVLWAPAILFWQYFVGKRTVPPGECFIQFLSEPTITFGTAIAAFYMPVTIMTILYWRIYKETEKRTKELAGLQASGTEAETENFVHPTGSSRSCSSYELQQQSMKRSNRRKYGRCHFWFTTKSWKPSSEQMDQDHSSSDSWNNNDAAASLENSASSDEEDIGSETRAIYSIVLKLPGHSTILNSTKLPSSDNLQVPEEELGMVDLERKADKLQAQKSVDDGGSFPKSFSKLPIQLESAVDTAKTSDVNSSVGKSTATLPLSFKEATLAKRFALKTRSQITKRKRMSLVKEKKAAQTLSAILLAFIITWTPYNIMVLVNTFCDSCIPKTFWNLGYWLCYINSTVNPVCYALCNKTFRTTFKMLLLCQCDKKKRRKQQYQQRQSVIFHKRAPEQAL

[5] = target: T4, Muscarinic acetylcholine receptor M2 (Homo sapiens) (UniProt P08172); experiment: Displacement of [3H]NMS from human M2 AChR expressed in CHO cell membranes at 100 uM after 1 to 2 hrs by liquid scintillation spectrometry method relative to control
T4 sequence (whole entry): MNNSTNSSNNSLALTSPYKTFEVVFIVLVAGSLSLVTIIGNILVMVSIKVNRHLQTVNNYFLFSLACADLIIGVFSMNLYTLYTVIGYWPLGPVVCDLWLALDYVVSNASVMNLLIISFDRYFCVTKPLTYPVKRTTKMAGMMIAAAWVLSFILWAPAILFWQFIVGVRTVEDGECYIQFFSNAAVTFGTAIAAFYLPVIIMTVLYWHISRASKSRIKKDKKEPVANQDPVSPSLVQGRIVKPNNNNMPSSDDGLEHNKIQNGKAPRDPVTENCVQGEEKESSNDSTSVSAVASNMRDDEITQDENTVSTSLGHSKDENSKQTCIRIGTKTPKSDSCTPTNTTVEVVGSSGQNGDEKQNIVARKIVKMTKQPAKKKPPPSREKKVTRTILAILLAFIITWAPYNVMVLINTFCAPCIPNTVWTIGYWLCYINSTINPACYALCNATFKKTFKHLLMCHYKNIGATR
Summary of the method: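 CHO membranes expressing the human subtype (20 µg protein/well) with 0.3 nM [3H]NMS and analog (1 nM–100 µM) in 50 mM Tris-HCl pH 7.4, 2 h at 25 °C. Filtered on GF/B, washed, counted by scintillation. IC50 taken from curves to give Ki; three independent experiments in duplicate.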

[6] = target: T5, Muscarinic acetylcholine receptor M5 (Homo sapiens, UniProt P08912); experiment: Displacement of [3H]NMS from human M5 AChR expressed in CHO cell membranes after 1 to 2 hrs by liquid scintillation spectrometry method
T5 sequence (P08912 whole entry): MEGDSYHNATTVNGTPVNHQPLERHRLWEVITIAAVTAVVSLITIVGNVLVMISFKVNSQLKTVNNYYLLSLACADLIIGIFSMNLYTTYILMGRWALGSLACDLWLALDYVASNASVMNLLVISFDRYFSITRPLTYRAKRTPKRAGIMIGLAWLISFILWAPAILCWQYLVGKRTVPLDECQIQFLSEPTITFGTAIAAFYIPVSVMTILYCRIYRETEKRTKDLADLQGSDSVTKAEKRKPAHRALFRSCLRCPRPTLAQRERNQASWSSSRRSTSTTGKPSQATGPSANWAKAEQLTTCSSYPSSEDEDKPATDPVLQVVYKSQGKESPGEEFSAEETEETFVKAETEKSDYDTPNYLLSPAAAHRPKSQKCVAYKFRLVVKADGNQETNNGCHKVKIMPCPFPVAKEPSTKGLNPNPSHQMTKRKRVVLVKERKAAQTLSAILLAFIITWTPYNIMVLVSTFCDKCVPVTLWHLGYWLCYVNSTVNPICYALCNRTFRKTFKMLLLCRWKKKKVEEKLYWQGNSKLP
Summary of the method: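 CHO membranes expressing human M5 (10 µg protein/well) with 0.3 nM [3H]NMS and analog (1 nM–100 µM) in 50 mM Tris-HCl pH 7.4, 2 h at 25 °C. Filtered on GF/B, counted by scintillation. IC50 converted to Ki; three independent experiments in duplicate.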

[7] = target: T6, Muscarinic acetylcholine receptor M2 (Homo sapiens, UniProt P08172); experiment: Displacement of [3H]NMS from human M2 AChR expressed in CHO cell membranes after 1 to 2 hrs by liquid scintillation spectrometry method
T6 sequence (P08172 whole entry): T4 sequence (whole entry)
Summary of the method: (§1)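 CHO membranes expressing the human subtype (20 µg protein/well) with 0.3 nM [3H]NMS and analog (1 nM–100 µM) in 50 mM Tris-HCl pH 7.4, 2 h at 25 °C. […] Filtered on GF/B, washed, counted by scintillation. IC50 taken from curves to give Ki; three independent experiments in duplicate.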

Homo sapiens [8] = organism: Homo sapiens; experiment: Selectivity ratio of Ki for displacement of [3H]NMS from human M1 AChR expressed in CHO cell membranes to Ki for displacement of [3H]NMS from human M5 AChR expressed in CHO cell membranes
[9] = target: T7, Muscarinic acetylcholine receptor M5 (Homo sapiens) (UniProt P08912); experiment: Displacement of [3H]NMS from human M5 AChR expressed in CHO cell membranes at 100 uM after 1 to 2 hrs by liquid scintillation spectrometry method relative to control
T7 sequence (whole entry): T5 sequence (P08912 whole entry)
Summary of the method: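 CHO membranes expressing human M5 (10 µg protein/well) with 0.3 nM [3H]NMS and analog (1 nM–100 µM) in 50 mM Tris-HCl pH 7.4, 2 h at 25 °C. […] Filtered on GF/B, counted by scintillation. IC50 converted to Ki; three independent experiments in duplicate.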

[10] = target: T8, Muscarinic acetylcholine receptor M4 (Homo sapiens, UniProt P08173); experiment: Displacement of [3H]NMS from human M4 AChR expressed in CHO cell membranes after 1 to 2 hrs by liquid scintillation spectrometry method
T8 sequence (P08173 whole entry): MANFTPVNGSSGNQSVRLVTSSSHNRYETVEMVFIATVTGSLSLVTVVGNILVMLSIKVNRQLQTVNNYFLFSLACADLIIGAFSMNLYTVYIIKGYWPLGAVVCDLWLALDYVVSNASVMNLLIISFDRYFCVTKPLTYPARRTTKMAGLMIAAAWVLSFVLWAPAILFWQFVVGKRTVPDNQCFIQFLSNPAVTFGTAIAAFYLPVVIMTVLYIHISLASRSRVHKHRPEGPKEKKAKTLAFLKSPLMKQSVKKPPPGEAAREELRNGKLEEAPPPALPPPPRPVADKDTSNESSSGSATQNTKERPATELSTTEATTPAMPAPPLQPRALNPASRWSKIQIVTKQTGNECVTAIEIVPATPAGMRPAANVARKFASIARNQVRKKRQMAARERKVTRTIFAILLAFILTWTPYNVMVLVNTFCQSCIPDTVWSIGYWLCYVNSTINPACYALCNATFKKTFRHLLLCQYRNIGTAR
Summary of the method: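 Human M4-expressing CHO membranes (20 µg protein/well) incubated 2 h at 25 °C with 0.3 nM [3H]NMS and analog (1 nM–100 µM) in 50 mM Tris–HCl pH 7.4. […] Filtered, washed, counted by scintillation. IC50 taken from inhibition curves, Ki from three independent duplicate experiments (mean ± SEM).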

[11] = target: T9, Muscarinic acetylcholine receptor M4 (Homo sapiens) (UniProt P08173); experiment: Displacement of [3H]NMS from human M4 AChR expressed in CHO cell membranes at 100 uM after 1 to 2 hrs by liquid scintillation spectrometry method relative to control; summary of the method: as §1
T9 sequence (whole entry): T8 sequence (P08173 whole entry)

[12] = target: T3, Muscarinic acetylcholine receptor M3; conditions: CHO, at 100 µM
Target sequence in this assay (P20309 whole entry, looked up): as the sequence (P20309 whole entry) above

[13] = target: T10, Muscarinic acetylcholine receptor (Rattus norvegicus) (UniProt P08482+P08483+P08485+P08911+P10980); conditions: 10 uM
[14] = target: T10, Muscarinic acetylcholine receptor (Rattus norvegicus); conditions: 1 uM

SMILES	Ratio Ki (Homo sapiens [1])	Imax [2] [%]	Ki [3] [nM]	Ki [4] [nM]	Imax [5] [%]	Ki [6] [nM]	Ki [7] [nM]	Ratio Ki (Homo sapiens [8])	Imax [9] [%]	Ki [10] [nM]	Imax [11] [%]	Imax [12] [%]	inhibition [13] [%]	inhibition [14] [%]
COc1ccc(CCN(C(=O)OC2CN3CCC2CC3)c2ccccc2)cc1 (racemic)	17.1	100	10	8	99.7	10	130	1	100	25	99.9	99.9		
COc1ccc(COC(=O)N(c2ccccc2)C2CN3CCC2CC3)cc1F (centres undefined)	1.8	99.5	70	50	98.8	40	100	1.5	96.7			100		
O=C(OCCCc1ccc(Cl)c(Cl)c1)N(c1ccccc1)C1CN2CCC1CC2 (centres undefined)	4.7	100	170	60	99.9	130	300	1.3	99.4			100		
CN1[C@@H]2C[C@H](OC(=O)[C@H](CO)c3ccccc3)C[C@H]1[C@@H]1O[C@@H]12													59	51
COc1ccc(CCN(C(=O)OC2CN3CCC2CC3)c2ccccc2)cc1OC (racemic)	5.7	100	95	60	98.6	65	350	1.5	99.8			99.7		
O=C(OCc1ccccc1)N(c1ccccc1)C1CN2CCC1CC2 (centres undefined)	1.2	99.5	190	90	99.4	150	120	1.3	97.2			98.6		
Cc1ccc(COC(=O)N(c2ccccc2)C2CN3CCC2CC3)cc1F (centres undefined)	1.3	100	40	20	99.7	30	30	1.2	97.4			99		
